Test results published in ChEMBL document CHEMBL5385870, “Amide containing NBTI antibacterials with reduced hERG inhibition, retained antimicrobial activity against gram-positive bacteria and in vivo efficacy” (Eur J Med Chem, 2023).
In brackets after ≈: the same amount, converted by molar mass.

What was measured:
Escherichia coli [1] = test: Antimicrobial activity against Escherichia coli D22 assessed as reduction in bacterial growth incubated for 20 hrs by broth microdilution analysis; type: functional
hERG [2] = test: Selectivity index, ratio of IC50 for inhibition of hERG fluorescence polarization assay to MIC for antimicrobial activity against Staphylococcus aureus ATCC 29213 assessed as reduction in bacterial growth; type: toxicity; settings: human; read-out: Selectivity Index
Acinetobacter baumannii = test: Antimicrobial activity against Acinetobacter baumannii assessed as reduction in bacterial growth incubated for 20 hrs by broth microdilution analysis; type: functional
Escherichia coli [3] = test: Antimicrobial activity against multidrug-resistant Escherichia coli assessed as reduction in bacterial growth incubated for 20 hrs by broth microdilution analysis; type: functional
Method in brief: (§1)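 MIC was determined by broth microdilution per CLSI/EUCAST. Inoculum was 10^5 CFU/mL in cation-adjusted Mueller-Hinton broth with TES, with compounds in DMSO, incubated 20 h at 35 °C. MIC was read visually as the lowest concentration without turbidity. Tetracycline was the plate control.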

[4] = target: DNA topoisomerase 2-alpha (Homo sapiens) (UniProt P11388); test: Inhibition of human DNA topoisomerase 2-alpha assessed as residual activity at 100 uM incubated for 30 mins relative to control
[5] = Antimicrobial activity against Salmonella alachua RDK 030c assessed as reduction in bacterial growth incubated for 20 hrs by broth microdilution analysis; type: functional
DNA gyrase [6] = target: DNA gyrase (Escherichia coli, UniProt P0AES4+P0AES6); test: Inhibition of Escherichia coli DNA gyrase supercoiling incubated for 30 mins in presence of ATP; type: protein-complex assay
Method in brief: (§2)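 Gyrase supercoiling plate assay (triplex capture on streptavidin plates with immobilized biotinylated oligonucleotide): 1.5 U enzyme, 0.75 µg relaxed pNO1 plasmid, inhibitor in 10% DMSO/0.008% Tween-20, 37 °C 30 min, 30 µl. Buffer for E. coli: 35 mM Tris pH 7.5, 1 mM ATP; S. aureus: 40 mM HEPES-KOH pH 7.6, 2 mM ATP, 500 mM K-glutamate. Diamond dye fluorescence (ex 495/em 537 nm). Pre-screen 100 and 1 µM; IC50 from seven concentrations by four-parameter fit, mean of two runs.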

DNA gyrase [7] = target: DNA gyrase (Staphylococcus aureus, UniProt P0A0K8+P20831); test: Inhibition of Staphylococcus aureus DNA gyrase supercoiling incubated for 30 mins in presence of ATP; type: protein-complex assay; method in brief: as §2
Staphylococcus aureus [8] = test: Antimicrobial activity against cefoxitin/ciprofloxacin/clindamycin/erythromycin/tetracycline/thiamulin/trimethoprim-resistant Staphylococcus aureus assessed as reduction in bacterial growth incubated for 20 hrs by broth microdilution analysis; type: functional; method in brief: as §1
[9] = Inhibition of Escherichia coli DNA topoisomerase 4 relaxation activity measured for 30 mins
Method in brief: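 TopoIV relaxation plate assay: 1.5 U enzyme with 0.75 µg supercoiled pNO1 plasmid, inhibitor in 10% DMSO/0.008% Tween-20, 37 °C 30 min; E. coli buffer 40 mM HEPES-KOH pH 7.6 with 1 mM ATP, S. aureus buffer 50 mM Tris pH 7.5 with 1.5 mM ATP. Triplex capture, Diamond dye fluorescence 495/537 nm.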

[10] = target: Voltage-gated inwardly rectifying potassium channel KCNH2 (Homo sapiens, UniProt Q12809); test: Inhibition of hERG fluorescence polarization assay; type: toxicity
Escherichia coli [11] = test: Antimicrobial activity against Escherichia coli N43 assessed as reduction in bacterial growth incubated for 20 hrs by broth microdilution analysis; type: functional
Klebsiella pneumoniae = test: Antimicrobial activity against Klebsiella pneumoniae assessed as reduction in bacterial growth incubated for 20 hrs by broth microdilution analysis; type: functional
hERG [12] = test: Selectivity index, ratio of IC50 for inhibition of hERG fluorescence polarization assay to MIC for antimicrobial activity against multidrug-resisitant Staphylococcus aureus assessed as reduction in bacterial growth; type: toxicity; settings: human; read-out: Selectivity Index
Staphylococcus aureus [13] = test: Antimicrobial activity against cefoxitin/gentamicin/kanamycin/rifampicin/streptomycin/sulfamethoxazole/tetracycline-resistant Staphylococcus aureus assessed as reduction in bacterial growth incubated for 20 hrs by broth microdilution analysis; type: functional; method in brief: as §1
Pseudomonas aeruginosa = test: Antimicrobial activity against Pseudomonas aeruginosa RDK 184 assessed as reduction in bacterial growth incubated for 20 hrs by broth microdilution analysis; type: functional
Staphylococcus aureus [14] = test: Antimicrobial activity against Staphylococcus aureus ATCC 29213 assessed as reduction in bacterial growth incubated for 20 hrs by broth microdilution analysis; type: functional; method in brief: as §1
Enterococcus faecalis = test: Antimicrobial activity against Enterococcus faecalis DRK 057 assessed as reduction in bacterial growth incubated for 20 hrs by broth microdilution analysis; type: functional
Escherichia coli [15] = test: Antimicrobial activity against Escherichia coli ATCC 25922 assessed as reduction in bacterial growth incubated for 20 hrs by broth microdilution analysis; type: functional
Staphylococcus aureus [16] = test: Antimicrobial activity against multidrug-resistant Staphylococcus aureus assessed as reduction in bacterial growth incubated for 20 hrs by broth microdilution analysis; type: functional; method in brief: as §1
HepG2 = test: Cytotoxicity against human HepG2 cells assessed as inhibition of cell growth at 50 uM incubated for 72 hrs by […]; type: functional; set-up: scale not given: the % may be the effect or the level left
Method in brief: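 HepG2 in DMEM with 10% FBS, 2 mM glutamine, penicillin/streptomycin, 37 °C, 5% CO₂; seeded 8,000 cells/well, attached overnight, then treated 1.25–100 µM or vehicle for 72 h. Metabolic activity by CellTiter 96 Aqueous One (MTS) absorbance 492 nm.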

Topoisomerase IV = Topoisomerase IV (Staphylococcus aureus, UniProt P0C1S7+P0C1U9); test: Inhibition of Staphylococcus aureus DNA topoisomerase 4 relaxation activity measured for 30 mins; type: protein-complex assay
Method in brief: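 TopoIV relaxation plate assay: 1.5 U enzyme with 0.75 µg supercoiled pNO1 plasmid, inhibitor in 10% DMSO/0.008% Tween-20, 37 °C 30 min; E. coli buffer 40 mM HEPES-KOH pH 7.6 with 1 mM ATP, S. aureus buffer 50 mM Tris pH 7.5 with 1.5 mM ATP.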

[17] = Acute toxicity in zebrafish embryos assessed as lethal concentration compound administered from 6 hrs post fertilization and measured after 120 hrs post fertilization; set-up: species or system Danio rerio; settings: in vivo
Method in brief: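 Wild-type AB zebrafish embryos in E3 medium at 28 °C were exposed by immersion from 6 hpf to 0.39–25 µg/mL (top dose 12.5 µg/mL for one compound), with DMSO at most 0.25%. Controls were 0.25% DMSO and 25 µg/mL doxorubicin. Embryos were inspected daily for death and toxicity signs through 120 hpf. Runs were in triplicate, with 24 embryos per concentration.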

Voltage-gated inwardly rectifying potassium channel KCNH2, sequence (Q12809 whole entry): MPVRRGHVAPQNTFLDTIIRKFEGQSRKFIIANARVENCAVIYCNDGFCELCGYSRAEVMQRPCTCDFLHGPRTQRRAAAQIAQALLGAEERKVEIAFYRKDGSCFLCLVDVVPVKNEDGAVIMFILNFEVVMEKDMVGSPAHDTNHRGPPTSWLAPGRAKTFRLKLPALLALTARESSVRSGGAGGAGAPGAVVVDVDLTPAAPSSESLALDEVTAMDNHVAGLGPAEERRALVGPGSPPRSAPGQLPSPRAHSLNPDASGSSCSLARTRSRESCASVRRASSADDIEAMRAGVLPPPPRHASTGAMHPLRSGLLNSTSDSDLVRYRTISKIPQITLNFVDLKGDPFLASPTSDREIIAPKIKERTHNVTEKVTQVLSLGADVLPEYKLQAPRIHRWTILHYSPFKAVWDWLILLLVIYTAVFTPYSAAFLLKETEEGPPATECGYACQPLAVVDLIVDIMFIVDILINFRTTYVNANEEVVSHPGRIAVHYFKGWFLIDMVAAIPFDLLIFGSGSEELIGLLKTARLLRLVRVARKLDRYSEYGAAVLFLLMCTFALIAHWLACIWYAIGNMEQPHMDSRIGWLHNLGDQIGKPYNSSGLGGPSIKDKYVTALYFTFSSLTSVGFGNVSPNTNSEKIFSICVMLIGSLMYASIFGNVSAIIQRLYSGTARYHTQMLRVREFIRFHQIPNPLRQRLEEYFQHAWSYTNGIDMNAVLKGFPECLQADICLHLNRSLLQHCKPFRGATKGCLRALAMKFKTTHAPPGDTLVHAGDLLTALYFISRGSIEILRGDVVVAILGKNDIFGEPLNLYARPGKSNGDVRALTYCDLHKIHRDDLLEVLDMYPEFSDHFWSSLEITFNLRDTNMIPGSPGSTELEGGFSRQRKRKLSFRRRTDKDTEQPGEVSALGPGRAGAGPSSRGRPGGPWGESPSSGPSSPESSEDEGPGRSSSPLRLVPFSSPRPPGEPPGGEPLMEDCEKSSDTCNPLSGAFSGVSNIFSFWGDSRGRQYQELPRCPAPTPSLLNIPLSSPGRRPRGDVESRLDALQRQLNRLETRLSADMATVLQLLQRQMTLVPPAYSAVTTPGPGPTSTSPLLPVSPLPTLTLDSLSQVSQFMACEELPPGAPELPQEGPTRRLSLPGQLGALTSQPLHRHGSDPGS
DNA gyrase (Staphylococcus aureus, UniProt P0A0K8+P20831), sequence (P0A0K8 whole entry): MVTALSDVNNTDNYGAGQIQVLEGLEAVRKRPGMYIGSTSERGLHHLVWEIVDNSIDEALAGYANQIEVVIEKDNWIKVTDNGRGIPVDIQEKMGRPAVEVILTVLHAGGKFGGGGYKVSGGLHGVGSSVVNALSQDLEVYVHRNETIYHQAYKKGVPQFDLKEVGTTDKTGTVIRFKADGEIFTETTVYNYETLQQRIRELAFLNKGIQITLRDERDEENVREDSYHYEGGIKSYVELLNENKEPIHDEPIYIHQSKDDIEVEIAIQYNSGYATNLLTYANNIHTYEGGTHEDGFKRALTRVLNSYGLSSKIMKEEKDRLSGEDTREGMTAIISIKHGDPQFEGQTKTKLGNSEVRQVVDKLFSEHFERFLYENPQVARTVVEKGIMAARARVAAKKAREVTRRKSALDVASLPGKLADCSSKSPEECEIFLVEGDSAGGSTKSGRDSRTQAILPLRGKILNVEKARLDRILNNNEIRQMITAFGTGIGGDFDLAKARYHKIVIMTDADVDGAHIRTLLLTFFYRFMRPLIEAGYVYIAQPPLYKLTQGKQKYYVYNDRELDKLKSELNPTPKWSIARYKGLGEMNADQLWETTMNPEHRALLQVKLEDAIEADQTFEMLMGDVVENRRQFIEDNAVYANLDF
DNA gyrase (Staphylococcus aureus, UniProt P0A0K8+P20831), sequence (P20831 whole entry): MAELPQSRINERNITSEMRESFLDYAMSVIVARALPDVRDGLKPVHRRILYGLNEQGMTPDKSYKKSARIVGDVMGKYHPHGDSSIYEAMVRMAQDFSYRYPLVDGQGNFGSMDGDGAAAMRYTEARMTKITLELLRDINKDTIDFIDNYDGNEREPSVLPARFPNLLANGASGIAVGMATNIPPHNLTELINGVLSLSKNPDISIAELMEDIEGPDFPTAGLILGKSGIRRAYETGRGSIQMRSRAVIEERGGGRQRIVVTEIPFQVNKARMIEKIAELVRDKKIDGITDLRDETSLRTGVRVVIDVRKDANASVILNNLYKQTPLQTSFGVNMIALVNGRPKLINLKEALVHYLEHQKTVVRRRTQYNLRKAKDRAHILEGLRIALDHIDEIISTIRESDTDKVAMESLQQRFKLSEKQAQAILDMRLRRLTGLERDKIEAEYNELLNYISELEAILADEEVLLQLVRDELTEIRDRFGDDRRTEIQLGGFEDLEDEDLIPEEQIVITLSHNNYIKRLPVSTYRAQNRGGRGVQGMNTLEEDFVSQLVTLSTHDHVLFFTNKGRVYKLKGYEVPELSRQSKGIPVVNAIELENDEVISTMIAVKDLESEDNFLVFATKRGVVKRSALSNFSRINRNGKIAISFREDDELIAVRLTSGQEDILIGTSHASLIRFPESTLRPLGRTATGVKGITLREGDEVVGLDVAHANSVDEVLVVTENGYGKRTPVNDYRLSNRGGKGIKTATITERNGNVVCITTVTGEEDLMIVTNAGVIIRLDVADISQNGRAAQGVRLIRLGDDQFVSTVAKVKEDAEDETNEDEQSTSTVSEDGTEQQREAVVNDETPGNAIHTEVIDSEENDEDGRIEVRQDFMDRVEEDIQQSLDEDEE
DNA topoisomerase 2-alpha (Homo sapiens), sequence (P11388 whole entry): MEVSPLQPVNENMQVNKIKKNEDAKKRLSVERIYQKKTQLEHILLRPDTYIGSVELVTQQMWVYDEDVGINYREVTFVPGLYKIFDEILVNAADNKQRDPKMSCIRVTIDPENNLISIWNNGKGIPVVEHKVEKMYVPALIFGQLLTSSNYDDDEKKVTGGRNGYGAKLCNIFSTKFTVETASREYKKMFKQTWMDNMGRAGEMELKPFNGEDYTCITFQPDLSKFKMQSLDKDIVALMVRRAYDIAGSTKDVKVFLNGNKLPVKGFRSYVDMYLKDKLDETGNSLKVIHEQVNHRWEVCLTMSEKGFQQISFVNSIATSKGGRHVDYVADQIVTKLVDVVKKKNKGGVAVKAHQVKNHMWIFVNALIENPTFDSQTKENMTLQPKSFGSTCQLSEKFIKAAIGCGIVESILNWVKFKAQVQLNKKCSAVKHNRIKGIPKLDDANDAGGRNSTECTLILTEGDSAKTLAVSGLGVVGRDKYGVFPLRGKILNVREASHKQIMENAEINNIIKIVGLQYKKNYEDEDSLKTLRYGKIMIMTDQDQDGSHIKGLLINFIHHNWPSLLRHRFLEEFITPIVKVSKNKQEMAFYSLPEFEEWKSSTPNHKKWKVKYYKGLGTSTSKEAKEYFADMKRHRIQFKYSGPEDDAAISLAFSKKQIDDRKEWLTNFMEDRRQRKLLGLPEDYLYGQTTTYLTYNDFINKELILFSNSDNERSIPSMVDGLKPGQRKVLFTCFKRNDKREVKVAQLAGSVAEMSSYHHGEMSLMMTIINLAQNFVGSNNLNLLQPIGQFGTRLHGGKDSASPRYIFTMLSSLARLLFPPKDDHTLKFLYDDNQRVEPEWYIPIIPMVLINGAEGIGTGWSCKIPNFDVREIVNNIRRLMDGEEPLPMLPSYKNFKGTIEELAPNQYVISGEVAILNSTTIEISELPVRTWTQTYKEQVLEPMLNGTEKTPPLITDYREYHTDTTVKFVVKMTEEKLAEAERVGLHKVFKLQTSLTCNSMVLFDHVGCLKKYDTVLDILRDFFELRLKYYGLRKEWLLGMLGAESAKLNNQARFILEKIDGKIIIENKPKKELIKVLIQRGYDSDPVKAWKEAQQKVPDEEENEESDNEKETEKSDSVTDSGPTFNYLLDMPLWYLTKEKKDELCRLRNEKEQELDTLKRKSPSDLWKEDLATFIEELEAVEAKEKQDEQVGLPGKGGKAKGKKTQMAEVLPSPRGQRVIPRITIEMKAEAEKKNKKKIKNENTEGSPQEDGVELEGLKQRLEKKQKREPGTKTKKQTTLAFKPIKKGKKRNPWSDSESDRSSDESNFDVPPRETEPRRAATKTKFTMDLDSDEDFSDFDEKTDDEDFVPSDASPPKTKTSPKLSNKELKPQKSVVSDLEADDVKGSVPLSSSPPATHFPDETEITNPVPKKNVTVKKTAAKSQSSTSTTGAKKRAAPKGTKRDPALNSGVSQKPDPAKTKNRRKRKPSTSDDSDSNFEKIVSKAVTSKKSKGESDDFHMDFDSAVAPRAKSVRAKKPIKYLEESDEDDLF

SMILES	MIC (Escherichia coli [1])	selectivity ratio (hERG [2])	MIC (Acinetobacter baumannii)	MIC (Escherichia coli [3])	Activity [4] [%]	MIC [5] [µM]	IC50 (DNA gyrase [6]) [nM]	IC50 (DNA gyrase [7]) [nM]	MIC (Staphylococcus aureus [8])	IC50 [9] [nM]	IC50 [10] [nM]	MIC (Escherichia coli [11])	MIC (Klebsiella pneumoniae)	selectivity ratio (hERG [12])	MIC (Staphylococcus aureus [13]) [µM]	MIC (Pseudomonas aeruginosa) [µM]	MIC (Staphylococcus aureus [14])	MIC (Enterococcus faecalis) [µM]	MIC (Escherichia coli [15])	MIC (Staphylococcus aureus [16]) [µM]	further results
COc1ccc2nccc(OC[C@H]3CC[C@H](NC(=O)c4ccc(I)c(F)c4)CC3)c2n1	239 µM	≥ 0.125	> 239 µM	> 239 µM	99.1	> 239	> 100000	> 100000	239 µM	> 100000	> 30000	239 µM	> 239 µM	≥ 0.125	> 239	> 239	239 µM	> 239	239 µM	> 239	Activity (HepG2): 96%; IC50 (Topoisomerase IV): > 100000 nM
COc1ccc2nccc(CCN3CCC(NC(=O)c4cc(F)c(Cl)c(F)c4)CC3)c2n1	0.542 µM	1.3	4.34 µM	> 278 µM	101	> 278	236	220	0.271 µM	41	178	0.135 µM	> 278 µM	0.656	0.137 (≈ 0.0631 µg/mL)	> 278	0.137 µM	2.17 (≈ 1 µg/mL)	69.4 µM	0.271 (≈ 0.125 µg/mL)	Activity (HepG2): 84%; IC50 (Topoisomerase IV): 177 nM
CN(C)[C@@H]1C(O)=C(C(N)=O)C(=O)[C@@]2(O)C(O)=C3C(=O)c4c(O)cccc4[C@@](C)(O)[C@H]3C[C@@H]12 [TETRACYCLINE]	1 µg/mL		> 4 µg/mL	> 4 µg/mL					> 4 µg/mL			0.25 µg/mL	> 4 µg/mL				0.25 µg/mL		1 µg/mL		
COc1ccc2nccc(CCN3CCC(NC(=O)c4cc(F)c(Br)c(F)c4)CC3)c2n1	0.247 µM	1.99	3.96 µM	253 µM	102	> 253	114	108	0.247 µM	40	122	0.061 µM	> 253 µM	0.493	0.061 (≈ 0.0308 µg/mL)	> 253	0.061 µM	0.495 (≈ 0.25 µg/mL)	63.3 µM	0.125 (≈ 0.0632 µg/mL)	LC50 at 114 h [17]: > 25 µg/mL; Activity (HepG2): 61%; IC50 (Topoisomerase IV): 84 nM
COc1ccc2nccc(CCN3CCC(NC(=O)c4ccc(I)c(F)c4)CC3)c2n1	0.468 µM	1.65	240 µM	> 240 µM	102	> 240	277	114	0.234 µM	43	96	0.234 µM	> 240 µM	0.41	0.058 (≈ 0.031 µg/mL)	> 240	0.058 µM	0.468 (≈ 0.25 µg/mL)	240 µM	0.234 (≈ 0.125 µg/mL)	Activity (HepG2): 89%; IC50 (Topoisomerase IV): 261 nM
COc1ccc2nccc(OC[C@H]3CC[C@H](NC(=O)c4cc(F)c(Br)c(F)c4)CC3)c2n1	64.8 µM	≥ 0.119	> 64.8 µM	> 64.8 µM	101	> 64.8	> 100000	> 100000	64.8 µM	> 100000	> 30000	64.8 µM	> 64.8 µM	≥ 0.119	> 64.8	> 64.8	253 µM	> 64.8	64.8 µM	> 64.8	Activity (HepG2): 90%; IC50 (Topoisomerase IV): > 100000 nM
COc1ccc2nccc(OC[C@H]3CC[C@H](NC(=O)c4cc(F)c(Cl)c(F)c4)CC3)c2n1	277 µM	≥ 0.108	> 277 µM	> 277 µM	100	> 277	> 100000	> 100000	277 µM	> 100000	> 30000	277 µM	> 277 µM	≥ 0.108	277 (≈ 128 µg/mL)	> 277	277 µM	> 277	277 µM	> 277	Activity (HepG2): 96%; IC50 (Topoisomerase IV): > 100000 nM
